In the library only some 5.8% were active in any assay of this set; here they are far more common.
IDH1 mut inh: inhibitors of human IDH1 R132H; AID 624101; IDH1 R132H reductase, diaphorase/resazurin fluorescence, 60 min; hit rate 0.18% among 70,000; O75874; inhibition, % at 10 µM; in the data active = inhibition above about 34%; inconclusive = no clear call, values can overlap the other calls; inactive = below about 11%;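 also: 0% = DMSO and 100% = no enzyme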
T cruzi growth-1: inhibitors of T. cruzi proliferation | T. cruzi beta-gal in NIH3T3, GalScreen luminescence, 90 h | inhibition, % at 8.34 µM | hit rate 5.9% among 77,000 | AID 624255;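 active = mean inhibition above about 93%, with at least 55% of replicates each passing it, limit read from the data, passing the limit was not always enough; inconclusive = only one of those two conditions holds; inactive = neither condition holds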
Pf Dd2 growth: blocks growth of Plasmodium falciparum Dd2 parasites | hit rate 2.3% among 94,000 | AID 1159554 | activity change, % at 10 µM | P. falciparum Dd2 growth, SYBR Green, 72 h; hits give low values; in the data active = activity change below about -80%; inconclusive = no clear call, values can overlap the other calls
GASC1 inh: KDM4C (human) demethylase inhibition; Q9H3R0; GST-KDM4C 2-372, H3K9me3 peptide, LANCE TR-FRET; inhibition, % at 12.5 µM; hit rate 0.15% among 96,000; AID 720574;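 active = mean replicate inhibition above about 25%, with at least 55% of replicates also reaching it, limit read from the data, passing the limit was not always enough; inconclusive = only one of those two conditions met; inactive = neither condition met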
Target sequence (Q9H3R0 2-372 limits assumed): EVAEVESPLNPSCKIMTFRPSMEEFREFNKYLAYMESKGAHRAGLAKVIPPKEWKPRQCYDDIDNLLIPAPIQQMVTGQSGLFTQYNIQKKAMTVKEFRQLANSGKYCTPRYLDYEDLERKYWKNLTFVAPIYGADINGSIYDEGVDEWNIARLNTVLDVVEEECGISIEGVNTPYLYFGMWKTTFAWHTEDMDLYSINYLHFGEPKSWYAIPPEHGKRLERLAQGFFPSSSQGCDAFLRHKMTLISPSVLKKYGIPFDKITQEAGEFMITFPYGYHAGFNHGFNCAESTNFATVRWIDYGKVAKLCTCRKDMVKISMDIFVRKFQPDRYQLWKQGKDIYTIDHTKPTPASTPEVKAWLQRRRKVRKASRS
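Assay system: GST-GASC-1 enzyme fragment 2-372 | Amount: 10 nM enzyme | Medium: HEPES buffer, pH 7.5, plus ascorbate | Reagent: H3K9me3 peptide substrate, Fe(II), 2-oxoglutarate | Doses: Single-point compound screen | Incubation: 30 min demethylation and 1 h detection at room temperature | Measured by: LANCE TR-FRET, excitation 340 nm, emissions 618 and 671 nm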
T cruzi growth-2: inhibitors of T. cruzi proliferation. shares compounds with T cruzi growth-1. T. cruzi beta-gal in NIH3T3, GalScreen luminescence, 90 h. inhibition, % at 8.35 µM. hit rate 72% among 5,600;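 active = mean replicate inhibition above about 95% and at least 55% of replicates individually reaching it, limit read from the data; inconclusive = only one of the two criteria is met; inactive = neither criterion is met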
T cruzi growth-3: blocks T. cruzi growth in NIH3T3 host cells | shares compounds with T cruzi growth-1 | T. cruzi beta-gal in NIH3T3, GalScreen luminescence, 90 h | inhibition, % at 2.09 µM | hit rate 21% among 5,600 | AID 651740;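 active = mean inhibition above about 95%, with at least 55% of replicates also reaching it, limit read from the data; inconclusive = meets just one of the two conditions; inactive = meets neither condition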;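 also: plate controls were neutral control median for no effect and positive control median for full effect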
NIH3T3 tox: kills mouse NIH/3T3 fibroblasts | cytotoxicity (signal decrease), % at 8.35 µM | hit rate 14% among 5,600 | NIH/3T3 viability, CellTiter-Glo ATP luminescence, 90 h | AID 651742 | shares compounds with T cruzi growth-1;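 active = mean signal decrease across replicates above about 35% based on untreated-well scatter, with enough replicates individually passing, limit read from the data; inconclusive = no rule stated though some were filed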;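 also: 0% = median of neutral control wells and 100% = median of positive control wells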
NIH3T3 tox 2: kills mouse NIH/3T3 fibroblasts. shares compounds with T cruzi growth-1. NIH/3T3 viability, CellTiter-Glo ATP luminescence, 90 h. inhibition, % at 24.9 µM. hit rate 56% among 5,600. AID 651744;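 active = mean loss of cell viability signal at or above a set limit, and enough replicates individually reaching it; inconclusive = meets only the mean limit or only the replicate share; inactive = meets neither condition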;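 also: 0% = median of neutral control wells and 100% = median of positive control wells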
* hit, by the source's call; ? = inconclusive; · = no result shown.

SMILES	IDH1 mut inh	T cruzi growth-1	Pf Dd2 growth	GASC1 inh	T cruzi growth-2	T cruzi growth-3	NIH3T3 tox	NIH3T3 tox 2
N#Cc1cccc(-c2ccc([C@H]3[C@H]4CN(C(=O)Cc5ccncc5)CCCCN4[C@H]3CO)cc2)c1	·	105.4*	-8.5	-0.1	84.2	35.4	-2.6	46.6*
O=C(Cc1ccccc1)N1CCCCN2[C@H](CO)[C@H](c3ccc(-c4ccccc4)cc3)[C@@H]2C1	·	4.8	23.5	-1.7	·	·	·	·
N#Cc1cccc(-c2ccc([C@H]3[C@H]4CN(C(=O)Cc5ccccc5)CCCCN4[C@H]3CO)cc2)c1	·	?	-13.5	-0.5	71.2	-4.1	12.0	6.5
O=C(Cc1ccccc1)N1CCCCN2[C@H](CO)[C@H](c3ccc(C#CC4(O)CCCC4)cc3)[C@@H]2C1	·	103.4*	2.1	-0.9	76.0	39.0	11.2	14.9
COc1ccc(C#Cc2ccc([C@H]3[C@H]4CN(C(=O)Cc5ccccc5)CCCCN4[C@H]3CO)cc2)cc1	·	79.7	-17.0	-2.3	·	·	·	·
COc1ccc(-c2ccc([C@H]3[C@H](CO)N4CCCCN(C(=O)Cc5ccccc5)C[C@@H]34)cc2)cc1	·	108.0*	-10.0	-1.5	106.8*	80.8	10.8	105.6*
CNCC(O)c1ccc(O)c(OC)c1 (configuration not stated)	-1.2	·	·	·	·	·	·	·
CC(C)C1(NC(=O)C2CC3c4cccc5[nH]cc(c45)CC3N(C)C2)OC2(O)C3CCCN3C(=O)C(Cc3ccccc3)N2C1=O (configuration not stated)	-2.1	·	·	·	·	·	·	·
N#Cc1cccc(-c2ccc([C@@H]3[C@H]4CN(C(=O)Cc5ccccc5)CCCCN4[C@H]3CO)cc2)c1	·	90.4	-11.7	0.3	·	·	·	·
O=C(Cc1ccncc1)N1CCCCN2[C@@H](CO)[C@@H](c3ccc(-c4ccncc4)cc3)[C@@H]2C1	·	85.3	4.9	-0.4	·	·	·	·
O=C1/C(=C/c2ccccc2)C[C@@]2(O)C3Cc4ccc(O)c5c4[C@@]2(CCN3CC2CC2)[C@H]1O5	0.5	·	·	·	·	·	·	·
O=C(Cc1ccncc1)N1CCCCN2[C@H](CO)[C@H](c3ccc(C#Cc4ccccc4F)cc3)[C@H]2C1	·	?	-37.7	6.1	103.8*	67.5	26.3	102.8*
C=CC1CN2CCC1CC2C(OC(=O)c1ccco1)c1ccnc2ccccc12 (configuration not stated)	3.7	·	·	·	·	·	·	·
O=C(Cc1ccccc1)N1CCCCN2[C@@H](CO)[C@@H](c3ccc(-c4ccccc4)cc3)[C@@H]2C1	·	?	-19.3	-1.5	104.0*	55.8	16.1	104.6*
COc1ccc(-c2ccc([C@@H]3[C@H](CO)N4CCCCN(C(=O)Cc5ccccc5)C[C@@H]34)cc2)cc1	·	98.7*	-30.4	-1.8	104.3*	78.0	26.4	105.6*
O=C(Cc1ccccc1)N1CCCCN2[C@@H](CO)[C@H](c3ccc(C#CC4(O)CCCC4)cc3)[C@@H]2C1	·	108.7*	-28.0	-0.1	102.4*	28.4	11.3	33.2*
CO/C1=C/C(C)=C/[C@@H](C)[C@@H](O)[C@@H](C)C/C(C)=C/C=C\[C@H](OC)[C@@H]([C@@H](C)[C@@H](O)[C@H](C)[C@@]2(O)C[C@@H](O)[C@H](C)[C@@H](C(C)C)O2)OC1=O	1.5	·	·	·	·	·	·	·
O=C(Cc1ccccc1)N1CCCCN2[C@@H](CO)[C@@H](c3ccc(C#CC4(O)CCCC4)cc3)[C@@H]2C1	·	93.8	-28.1	0.2	·	·	·	·
O=C(Cc1ccncc1)N1CCCCN2[C@@H](CO)[C@@H](c3ccc(C#Cc4ccccc4F)cc3)[C@@H]2C1	·	65.9	-62.1	-0.2	·	·	·	·
COc1cc2c(cc1OC)-c1c(OC)c(OC)c(N)c3c1[C@H](C2)N(C)CC3	-1.5	·	·	·	·	·	·	·
COc1ccc(-c2ccc([C@H]3[C@H]4CN(C(=O)Cc5ccncc5)CCCCN4[C@H]3CO)cc2)cc1	·	69.7	-3.6	-1.0	·	·	·	·
O=C(Cc1ccccc1)N1CCCCN2[C@H](CO)[C@@H](c3ccc(C#Cc4ccccc4)cc3)[C@@H]2C1	·	106.4*	-40.2	2.0	99.8*	70.0	2.8	105.5*
O=C(Cc1ccncc1)N1CCCCN2[C@@H](CO)[C@@H](c3ccc(C#CC4(O)CCCC4)cc3)[C@@H]2C1	·	109.6*	-10.1	-0.1	26.1	-13.8	-17.1	-8.7
C[C@H]1CN([C@@H](C)CO)C(=O)CCCn2cc(nn2)CO[C@H]1CN(C)C(=O)Oc1cccc2ccccc12	0.3	116.7*	-14.6	-0.3	52.5	13.2	10.5	24.0
COc1ccc(C#Cc2ccc([C@H]3[C@H](CO)N4CCCCN(C(=O)Cc5ccncc5)C[C@@H]34)cc2)cc1	·	105.9*	-62.2	-2.1	107.7*	81.2	20.4	104.7*
SMILES	IDH1 mut inh	T cruzi growth-1	Pf Dd2 growth	GASC1 inh	T cruzi growth-2	T cruzi growth-3	NIH3T3 tox	NIH3T3 tox 2
COc1ccc(C#Cc2ccc([C@@H]3[C@H](CO)N4CCCCN(C(=O)Cc5ccncc5)C[C@@H]34)cc2)cc1	·	111.8*	-71.0	0.4	103.2*	86.2	14.8	104.4*
COc1ccc(-c2ccc([C@H]3[C@@H](CO)N4CCCCN(C(=O)Cc5ccccc5)C[C@@H]34)cc2)cc1	·	102.1*	-51.1	0.0	106.8*	105.9*	18.7	?
O=C(Cc1ccncc1)N1CCCCN2[C@H](CO)[C@H](c3ccc(-c4ccncc4)cc3)[C@@H]2C1	·	101.6*	-74.7	0.9	49.6	-24.8	-2.1	-10.3
N#Cc1ccc(-c2ccc([C@@H]3[C@H](CO)N4CCCCN(C(=O)Cc5ccccc5)C[C@@H]34)cc2)cc1	·	91.7	-25.5	0.1	·	·	·	·
C#CCN1C(C)=C(C(=O)CCO)C(c2cccc(-n3oo3)c2)C(C(=O)OC)=C1C (configuration not stated)	-0.2	·	·	·	·	·	·	·
O=C(Cc1ccccc1)N1CCCCN2[C@H](CO)[C@@H](c3ccc(C#Cc4ccccc4)cc3)[C@H]2C1	·	117.9*	-52.9	-0.5	97.1*	84.2	57.7*	104.7*
COc1ccc(-c2ccc([C@@H]3[C@@H](CO)N4CCCCN(C(=O)Cc5ccncc5)C[C@H]34)cc2)cc1	·	54.8	-47.4	0.5	·	·	·	·
O=C(Cc1ccccc1)N1CCCCN2[C@H](C1)[C@@H](c1ccc(C#CC3(O)CCCC3)cc1)[C@@H]2CO	·	14.9	-19.2	-0.1	·	·	·	·
CC(=O)c1c(C)n(Cc2ccccc2)c2c(Cl)c(Cl)c(Cl)c(OCC(=O)O)c12	2.6	·	·	·	·	·	·	·

Screening data as filed in PubChem.
